Laboratory results published in BindingDB's records for doi:10.1016/j.bmcl.2012.04.051 (Ajinomoto Pharmaceuticals, 2012).

Target: Voltage-dependent N-type calcium channel subunit alpha-1B (Homo sapiens, UniProt Q00975)
Test: Inhibition of N-type voltage-dependent calcium channel CaV2.2 in human IMR32 cells assessed as inhibition of KCl-induced increase in intracellular calcium concentration preincubated for 4 to 5 mins before KCl challenge
Method in brief: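 IMR-32 cells on poly-L-lysine/collagen dishes, differentiated with 1 mM dibutyl-cAMP and 2.5 µM bromodeoxyuridine for 10–14 days. Loaded with 2.5 µM fura-2/AM, 37 °C, 30 min. HEPES recording medium with 1 µM nifedipine throughout. Calcium rise evoked by 60 mM KCl for 6 s, repeated every 5 min. Compound at 0.1, 1 or 10 µM; IC50 from ≥2 independent experiments.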

Chain of Voltage-dependent N-type calcium channel subunit alpha-1B (Q00975 whole entry): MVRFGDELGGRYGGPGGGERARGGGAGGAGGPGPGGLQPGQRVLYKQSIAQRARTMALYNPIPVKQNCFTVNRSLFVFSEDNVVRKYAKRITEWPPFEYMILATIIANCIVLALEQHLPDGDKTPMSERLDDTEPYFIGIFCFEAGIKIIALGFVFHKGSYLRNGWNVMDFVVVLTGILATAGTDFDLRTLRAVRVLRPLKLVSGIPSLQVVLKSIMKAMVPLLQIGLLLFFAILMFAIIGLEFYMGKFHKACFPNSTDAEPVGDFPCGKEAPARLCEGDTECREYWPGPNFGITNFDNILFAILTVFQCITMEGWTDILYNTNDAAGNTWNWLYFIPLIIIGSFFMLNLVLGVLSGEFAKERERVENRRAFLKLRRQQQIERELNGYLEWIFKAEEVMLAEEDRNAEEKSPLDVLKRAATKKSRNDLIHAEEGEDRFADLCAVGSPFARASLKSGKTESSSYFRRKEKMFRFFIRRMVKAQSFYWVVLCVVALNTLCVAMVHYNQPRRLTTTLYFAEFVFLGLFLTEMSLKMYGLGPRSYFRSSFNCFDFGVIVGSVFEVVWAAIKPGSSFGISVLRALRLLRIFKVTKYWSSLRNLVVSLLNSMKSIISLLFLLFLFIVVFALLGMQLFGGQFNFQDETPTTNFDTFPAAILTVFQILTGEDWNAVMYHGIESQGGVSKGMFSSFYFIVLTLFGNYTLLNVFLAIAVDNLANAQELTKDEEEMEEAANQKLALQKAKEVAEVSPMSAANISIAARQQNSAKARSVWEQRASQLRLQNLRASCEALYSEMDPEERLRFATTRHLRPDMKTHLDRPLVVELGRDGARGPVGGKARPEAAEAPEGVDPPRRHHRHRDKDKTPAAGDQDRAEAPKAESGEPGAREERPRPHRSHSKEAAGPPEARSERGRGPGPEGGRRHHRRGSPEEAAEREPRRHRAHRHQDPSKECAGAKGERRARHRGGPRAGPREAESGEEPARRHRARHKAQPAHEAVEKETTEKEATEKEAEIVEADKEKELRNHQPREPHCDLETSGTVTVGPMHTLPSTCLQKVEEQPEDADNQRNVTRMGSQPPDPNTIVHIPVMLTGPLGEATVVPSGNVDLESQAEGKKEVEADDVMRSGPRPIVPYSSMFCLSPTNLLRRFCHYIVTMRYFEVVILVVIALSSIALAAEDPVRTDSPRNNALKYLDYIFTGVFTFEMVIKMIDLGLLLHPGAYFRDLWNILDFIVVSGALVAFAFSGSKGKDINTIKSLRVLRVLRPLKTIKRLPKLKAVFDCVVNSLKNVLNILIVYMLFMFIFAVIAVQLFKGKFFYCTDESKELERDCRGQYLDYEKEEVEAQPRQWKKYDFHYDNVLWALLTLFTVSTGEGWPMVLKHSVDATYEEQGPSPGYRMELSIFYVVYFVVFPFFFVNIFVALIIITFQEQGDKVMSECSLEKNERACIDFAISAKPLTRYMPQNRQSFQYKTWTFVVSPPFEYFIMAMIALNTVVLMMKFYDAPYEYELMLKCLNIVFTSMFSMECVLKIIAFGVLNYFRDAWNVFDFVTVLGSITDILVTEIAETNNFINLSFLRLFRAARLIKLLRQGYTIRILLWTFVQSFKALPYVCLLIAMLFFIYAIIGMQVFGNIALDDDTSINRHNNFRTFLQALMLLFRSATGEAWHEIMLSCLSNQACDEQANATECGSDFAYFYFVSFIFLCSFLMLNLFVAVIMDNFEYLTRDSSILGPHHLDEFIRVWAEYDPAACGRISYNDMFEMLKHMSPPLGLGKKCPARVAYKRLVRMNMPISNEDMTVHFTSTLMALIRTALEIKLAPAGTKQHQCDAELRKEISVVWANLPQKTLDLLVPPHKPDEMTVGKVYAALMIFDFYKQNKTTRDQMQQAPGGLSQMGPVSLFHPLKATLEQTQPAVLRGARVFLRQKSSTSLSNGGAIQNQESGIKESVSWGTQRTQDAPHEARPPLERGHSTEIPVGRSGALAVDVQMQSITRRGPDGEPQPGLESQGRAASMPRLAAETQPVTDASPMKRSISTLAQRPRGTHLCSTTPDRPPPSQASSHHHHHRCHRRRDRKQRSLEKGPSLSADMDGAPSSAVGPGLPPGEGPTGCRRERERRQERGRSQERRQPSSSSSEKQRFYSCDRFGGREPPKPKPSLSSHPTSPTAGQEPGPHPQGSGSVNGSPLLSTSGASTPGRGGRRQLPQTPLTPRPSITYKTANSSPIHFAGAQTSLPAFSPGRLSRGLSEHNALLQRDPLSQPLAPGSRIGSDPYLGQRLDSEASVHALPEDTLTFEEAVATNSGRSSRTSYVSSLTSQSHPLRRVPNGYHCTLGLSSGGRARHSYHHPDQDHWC

Row | IC50 [nM] | Compound
1 | 1100 | COC(OC)C1=C(C(=O)OC/C=C/c2ccccc2)C(c2cccc(Cl)c2)C(C(=O)O)C=N1 (configuration not stated)
2 | 1200 | COc1c(Cl)cc(C2C(C(=O)OC/C=C/c3ccccc3)=C(C(OC)OC)N=CC2C(=O)O)cc1Cl (configuration not stated)
3 | 1200 | O=C(OC/C=C/c1ccccc1)C1=CN=CC(C(=O)O)C1c1cccc(C(F)(F)F)c1 (configuration not stated)
4 | 1100 | COC(OC)C1=C(C(=O)OC/C=C/c2ccccc2)C(c2cccc(C(F)(F)F)c2)C(C(=O)O)C=N1 (configuration not stated)
5 | 1200 | O=C(OC/C=C/c1ccccc1)C1=CN=CC(C(=O)O)C1c1ccc(Cl)cc1 (configuration not stated)
6 | 1100 | COC(OC)C1=C(C(=O)OC/C=C/c2ccccc2)C(c2ccc(Cl)cc2)C(C(=O)O)C=N1 (configuration not stated)
7 | 580 | COc1c(Cl)cc(C2C(C(=O)OC/C=C/c3ccccc3)=CN=CC2C(=O)O)cc1Cl (configuration not stated)
